# Bioassay records from PubChem BioAssay.
# Redox H2O2 prof = compounds producing H2O2 with reducing agent – biochemical, NIH compound library profiling, artefact control for MLSCN library redox annotation, primary screen; AID 878, 2007; 0.03% of 200,000 active; activation, % at 10 µM; DTT-dependent redox cycling H2O2, phenol red/HRP absorbance; 100% = 100 µM peroxide control, 0% = buffer;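 active = activation of at least 50% relative to the plate's high and low controls in the primary single-dose screen; inactive = activation below 50%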;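 also: compound incubated with DTT at 0.8 mM final as the reducing agent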
# p97 ATPase inh = inhibitors of human p97 ATPase, primary screen, biochemical; Transitional endoplasmic reticulum ATPase (Homo sapiens), P55072; recombinant p97 ATPase, Kinase-Glo ATP luminescence, 3 h; inhibition, % at 8 µM; 0.42% of 220,000 active; AID 1481, 2009; in the data active = inhibition above about 15%
# Target sequence (P55072 whole entry, looked up): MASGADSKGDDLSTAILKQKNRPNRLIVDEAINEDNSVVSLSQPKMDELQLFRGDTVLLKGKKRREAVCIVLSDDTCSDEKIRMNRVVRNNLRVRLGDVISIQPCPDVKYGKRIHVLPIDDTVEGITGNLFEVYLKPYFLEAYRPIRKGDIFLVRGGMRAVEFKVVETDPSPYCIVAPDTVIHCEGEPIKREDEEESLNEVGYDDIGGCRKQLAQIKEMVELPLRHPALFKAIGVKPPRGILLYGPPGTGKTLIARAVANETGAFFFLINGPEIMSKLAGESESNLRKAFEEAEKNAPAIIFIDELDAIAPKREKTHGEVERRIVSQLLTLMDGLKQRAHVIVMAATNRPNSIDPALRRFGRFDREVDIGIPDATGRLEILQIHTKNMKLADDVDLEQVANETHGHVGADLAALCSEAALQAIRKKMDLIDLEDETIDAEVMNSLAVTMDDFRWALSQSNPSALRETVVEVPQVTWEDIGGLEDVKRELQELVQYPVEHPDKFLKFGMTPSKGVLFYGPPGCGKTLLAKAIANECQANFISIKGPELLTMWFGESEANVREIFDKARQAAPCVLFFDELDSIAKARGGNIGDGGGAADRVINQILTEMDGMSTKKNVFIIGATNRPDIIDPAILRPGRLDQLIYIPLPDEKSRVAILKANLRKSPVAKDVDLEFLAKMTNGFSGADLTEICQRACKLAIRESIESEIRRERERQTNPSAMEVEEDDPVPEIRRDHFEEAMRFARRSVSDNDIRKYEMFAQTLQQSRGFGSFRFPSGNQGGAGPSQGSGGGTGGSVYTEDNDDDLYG
# G6PDH CS = L. mesenteroides G6PDH inhibitors, counter-screen for G6PDH-coupled screening assays, biochemical, Leuconostoc mesenteroides enzyme | glucose-6-phosphate dehydrogenase [Leuconostoc mesenteroides] | Purified L. mesenteroides G6PDH, diaphorase/resazurin coupled fluorescence, 45 min | inhibition, % at 5 µM | 0.12% of 200,000 active | AID 1020, 2008; in the data active = inhibition above about 50%
# TNAP inh hi DEA = human TNAP enzyme inhibitors, primary screen, biochemical, luminescent, high phosphate acceptor level, uHTS | Alkaline phosphatase, tissue-nonspecific isozyme (Homo sapiens), P05186 | purified TNAP, CDP-star luminescence, 1 M DEA | inhibition, % at 20 µM | 0.03% of 200,000 active | AID 1135, 2008;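 active = over 50% inhibition of tissue-nonspecific alkaline phosphatase at 20 µM in the single-dose screen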
# TNAP act hiacc = TNAP activators at high phosphate acceptor level, primary screen, biochemical, luminescence, uHTS. Alkaline phosphatase, tissue-nonspecific isozyme (Homo sapiens), P05186. purified TNAP, CDP-star luminescence, 1 M DEA, 30 min; active compounds read high; 0 = EDTA background, 1 = DMSO-only activity. 200,000 tested, under 10 active. activation factor at 20 µM;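 active = activation factor at least 2 at 20 µM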
#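 system = human TNAP | amount = enzyme diluted 1/800 final | reagent = 100 µM CDP-star substrate | signal = luminescent substrate turnover signal | dosing = one dose, 20 µM | benchmarks = EDTA negative control, DMSO positive control | measure = activation factor | timing = 30 min reaction, room temperature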
# TNAP inh noacc = human TNAP enzyme inhibitors, primary screen, biochemical, luminescent, no phosphate acceptor, uHTS; 0.26% of 200,000 active; purified TNAP, CDP-star luminescence, 30 min; Alkaline phosphatase, tissue-nonspecific isozyme (Homo sapiens), P05186; inhibition, % at 20 µM;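 active = tissue-nonspecific alkaline phosphatase inhibition above about 50% at 20 µM in the single-dose screen, limit read from the data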
# p97 confirm = p97 ATPase inhibitors, retest, confirmation, biochemical; 44% of 760 active; shares compounds with p97 ATPase inh; inhibition, % at 8 µM; recombinant p97 ATPase, Kinase-Glo ATP luminescence;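 active = percent inhibition of p97 ATPase above a set limit, the primary screen's mean plus 3 SD, cut at about 15% in these data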
# Numbers stand for hits; n = inactive; x = not tested or not shown. A selection: hits, their analogues and other compounds. The true share with any hit is near 0.79%.
SMILES,Redox H2O2 prof,p97 ATPase inh,G6PDH CS,TNAP inh hi DEA,TNAP act hiacc,TNAP inh noacc,p97 confirm
CN(Cc1nc(Cc2ccccc2F)no1)CC1(N2CCOCC2)CCCCC1,n,n,n,n,n,n,x
NC(=O)CC1Nc2cccc3cccc(c23)NC1=O (stereo not drawn),n,34.8,n,n,n,n,n
O=C(NCCCn1ccnc1)C(=O)c1c[nH]c2ccccc12,n,n,n,n,n,n,x
Cc1cc(O)c(C=O)c2c1C(=O)Oc1c(CO)c(O)c3c(c1O2)C(O)OC3=O (stereo not drawn),n,64.1,n,n,n,n,24.3
COc1ccc(C(=O)Oc2cc(C)[nH]c(=O)c2[N+](=O)[O-])cc1,n,n,n,n,n,n,x
CCC(=O)NC(=S)NNC(=O)c1ccc(O)cc1,n,n,n,n,n,97,x
O=C(C[n+]1ccc(C(=O)N/N=C/c2ccc(Br)cc2)cc1)c1ccccc1,n,n,n,n,n,n,x
O=S(=O)(CCSc1nc2ccccc2s1)c1nc2ccccc2s1,n,23,n,n,n,n,17
N#Cc1cc2ccc(N3CCOCC3)cc2cc1C#N,n,15.4,n,n,n,n,19.0
CC(C(=O)N1CCN=C1c1ccccc1)N1C(=O)c2ccccc2C1=O (stereo not drawn),x,n,x,x,x,x,x
c1ccc(Nc2nc(NCc3ccco3)c3ccccc3n2)cc1,x,22.3,x,x,x,x,27.6
CCCCCCCCCCSc1n[nH]c(NC(C)=O)n1,n,n,n,n,n,n,x
COc1ccc(C(=O)CN2CCN(S(=O)(=O)c3cccc([N+](=O)[O-])c3)CC2)cc1,n,n,n,n,n,n,x
O=c1cc2c(=O)oc3cc(O)c(O)oc3c2c(O)c1O,x,26.0,x,x,x,x,22.6
CCN1C/C(=C/c2ccc(OC)c(O)c2)C(=O)/C(=C/c2ccc(OC)c(O)c2)C1,n,n,n,n,n,56,x
COCC(=O)N(CCc1ccc(OC)c(OC)c1)Cc1nc2ccccc2c(=O)[nH]1,n,16.4,n,n,n,n,n
O=C(CCNC(=O)c1ccccc1Cl)OCC(=O)c1ccccc1,n,n,n,n,n,n,x
O=C(CSc1n[nH]c(-c2ccc(Cl)cc2Cl)n1)Nc1ccccn1,n,n,n,n,n,93,x
Cc1ccc(C)n1Cc1ccc(C(=O)O)cc1,n,28,n,n,n,n,n
Nc1cc(OCC(F)(F)F)cc([N+](=O)[O-])c1,n,n,n,n,n,n,x
COc1ccccc1NC(=O)/C(=C/c1cccc([N+](=O)[O-])c1)c1ccccc1,n,n,n,n,n,n,x
CC1=NN(c2ccccc2)C(=O)/C1=C/c1cccs1,n,17.3,n,n,n,n,n
C#CCOCCOCCOCCNc1nc(N2CCN(C(=O)[C@H](Cc3ccc(O)cc3)n3cc([C@@H](N)C(C)CC)nn3)CC2)nc(N2CCN(C(=O)[C@H](Cc3cc4ccccc4[nH]3)n3cc([C@@H](N)CC(C)C)nn3)CC2)n1 (stereo partly drawn),n,22,n,n,n,n,n
CN(C)c1ccc(/C=C(\C#N)C(=O)Nc2nc3c(s2)CCN(Cc2ccccc2)C3)cc1,n,n,n,n,n,55.4,x
COC(=O)c1ccc(C(=O)N(CCN(C)C)c2nc3c(Cl)cccc3s2)cc1,n,n,n,n,n,n,x
SMILES,Redox H2O2 prof,p97 ATPase inh,G6PDH CS,TNAP inh hi DEA,TNAP act hiacc,TNAP inh noacc,p97 confirm
O=C(CSc1nc2ccccc2o1)N/N=C/c1ccc(O)c(O)c1,x,n,x,x,x,x,x
COc1ccc(N2CCN(C(=O)CSc3nc4[nH]ncc4c(=O)n3-c3cccc4ccccc34)CC2)cc1,n,n,n,n,n,n,x
COC(=O)c1sc(C(F)(F)F)c(-c2ccccc2)c1S(=O)(=O)N1CCCC1,x,n,x,x,x,x,x
O=C(CC1C(=O)NCCN1Cc1cccc(Oc2ccccc2)c1)NCCc1cnccn1 (stereo not drawn),n,n,n,n,n,n,x
Cc1ccc(NC2=C/C(=N/S(=O)(=O)c3cccs3)c3ccccc3C2=O)cc1C,n,n,n,n,n,n,x
Cc1cccc2nc(COc3ccc(-c4ccccc4)cc3)cn12,n,n,n,n,n,n,x
COc1cc2c(cc1OC)CN(C(=O)CSc1nc3[nH]ncc3c(=O)n1-c1ccccc1)CC2,n,20.0,n,n,n,n,n
Cc1cc(N)c2cc(NC(=O)/C=C/c3ccccc3Cl)ccc2n1,x,24.2,x,x,x,x,22.6
Cc1csc(NC(=O)CSCC(=O)O)c1-c1nc2ccccc2s1,x,16,x,x,x,x,19
CC1=Nc2ccccc2/C1=C/c1sc(=N)n(-c2nccs2)c1O,n,29.2,n,n,n,n,35.7
